According to ChEMBL document CHEMBL1121953, “Carbon-7 substituted actinomycin D analogues as improved antitumor agents: synthesis and DNA-binding and biological properties” (J Med Chem, 1982):
≈ marks a conversion by molar mass, not a printed value.

What was measured:
Homo sapiens = species on record: Homo sapiens; experiment: In vitro growth inhibitory activity against human lymphoblastic leukemia cells; assay type: functional; details: read-out: ID50 (the source's name)
Outline: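 CCRF-CEM human lymphoblastic leukemia cells in log-phase growth; compounds dissolved in Me₂SO, final growth medium 1% Me₂SO.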

[1] = In vitro growth inhibitory activity for effect on melting temperature of DNA was determined
Outline: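 DNA thermal denaturation; ΔTm = Tm of DNA-drug complex minus Tm of DNA. Drug 1.4×10⁻⁴ M, DNA (P) 1.4×10⁻³ M in 0.01 M phosphate buffer pH 7.0 with 5×10⁻³ M EDTA and 5% dimethyl sulfoxide.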

P388 [2] = experiment: Maximum tolerated dose was compared to 7-(2,3-Epoxypropoxy)-actinomycin D against P-388 leukemia in mice(4 days); assay type: functional, Mus musculus
Outline: (§1)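 Tumor-free male CDF1 mice (18-23 g) received a broad dose range ip in 10% dimethyl sulfoxide-saline, either on days 1, 5, 9 (three injections) or on 4 successive days (qd 1-4). Deaths were recorded over 21 days. MTD was the dose lethal to 10% (LD10), taken from a plot of log dose vs percent mortality. Average of two experiments.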

P388 [3] = experiment: Antitumor activity against P-388 lymphocytic leukemia in CDF1 hybrid male mice measured as median survival time (1.8 mg/kg),ip; assay type: functional, Mus musculus
Outline: (§2)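 Male CDF1 mice (18-23 g) were inoculated ip with 10⁶ P-388 cells on day 0. Drug was given ip in 10% dimethyl sulfoxide-saline on days 1, 5 and 9. Test solutions were kept at 0-4 °C, protected from light, and checked periodically for stability and homogeneity by TLC and HPLC. Read-out was survival, median survival time, increase in life span and tumor-free cures per 7 animals.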

P388 [4] = experiment: Antitumor activity against P-388 lymphocytic leukemia in CDF1 hybrid male mice measured as median survival time ( 2.4 mg/kg),ip; assay type: functional, Mus musculus; outline: as §2
P388 [5] = experiment: Antitumor activity against P-388 lymphocytic leukemia in CDF1 hybrid male mice measured as percent increase in lifespan( 0.15 mg/kg),ip; assay type: functional; details: Mus musculus; outline: as §2
P388 [6] = experiment: Number of mice with P-388 lymphocytic leukemia cured( 0.6 mg/kg),ip; 1/7; assay type: functional, Mus musculus; outline: as §2
P388 [7] = experiment: Maximum tolerated dose was compared to 7-(2,3-Epoxypropoxy)-actinomycin D against P-388 leukemia in mice(3 days); assay type: functional, Mus musculus; outline: as §1
P388 [8] = experiment: Number of mice with P-388 lymphocytic leukemia cured( 2.4 mg/kg),ip; 2/7; assay type: functional, Mus musculus; outline: as §2
P388 [9] = experiment: Antitumor activity against P-388 lymphocytic leukemia in CDF1 hybrid male mice measured as percent increase in lifespan( 0.6 mg/kg),ip; assay type: functional; details: Mus musculus; outline: as §2
P388 [10] = experiment: Antitumor activity against P-388 lymphocytic leukemia in CDF1 hybrid male mice measured as median survival time ( 0.15 mg/kg),ip; assay type: functional, Mus musculus; outline: as §2
P388 [11] = experiment: Antitumor activity against P-388 lymphocytic leukemia in CDF1 hybrid male mice measured as percent increase in lifespan( 2.4 mg/kg),ip; assay type: functional; details: Mus musculus; outline: as §2
P388 [12] = experiment: Number of mice with P-388 lymphocytic leukemia cured.( 0.15 mg/kg),ip; 0/7; assay type: functional, Mus musculus; outline: as §2
P388 [13] = experiment: Minimum effective dose was determined compared to 7-(2,3-Epoxypropoxy)-actinomycin D against P-388 leukemia in mice(3 days); assay type: functional, Mus musculus; design: unit: mg/kg
Outline: (§3)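 MED was the dose (mg/kg) giving a 40% increase in life span over control in mice bearing ip P-388 leukemia. Drug was given ip in 10% dimethyl sulfoxide-saline on a q4d 1, 5, 9 (three injections) or qd 1-4 (four injections) schedule.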

P388 [14] = experiment: Antitumor activity against P-388 lymphocytic leukemia in CDF1 hybrid male mice measured as median survival time ( 0.6 mg/kg),ip; assay type: functional, Mus musculus; outline: as §2
P388 [15] = experiment: Antitumor activity against P-388 lymphocytic leukemia in CDF1 hybrid male mice measured as percent increase in lifespan( 0.3 mg/kg),ip; assay type: functional; details: Mus musculus; outline: as §2
P388 [16] = experiment: Antitumor activity against P-388 lymphocytic leukemia in CDF1 hybrid male mice measured as percent increase in lifespan(1.8 mg/kg),ip; assay type: functional, Mus musculus; outline: as §2
P388 [17] = experiment: Minimum effective dose was compared to 7-(2,3-Epoxypropoxy)-actinomycin D against P-388 leukemia in mice(4 days); assay type: functional, Mus musculus; outline: as §3
P388 [18] = experiment: Number of mice with P-388 lymphocytic leukemia cured.( 1.8 mg/kg),ip; 3/7; assay type: functional, Mus musculus
P388 [19] = experiment: Antitumor activity against P-388 lymphocytic leukemia in CDF1 hybrid male mice measured as percent increase in (1.2 mg/kg),ip; assay type: functional, Mus musculus; outline: as §2
P388 [20] = experiment: Number of mice with P-388 lymphocytic leukemia cured( 1.2 mg/kg),ip; 3/7; assay type: functional, Mus musculus; outline: as §2
P388 [21] = experiment: Number of mice with P-388 lymphocytic leukemia cured( 0.3 mg/kg),ip; 1/7; assay type: functional, Mus musculus; outline: as §2
P388 [22] = experiment: Antitumor activity against P-388 lymphocytic leukemia in CDF1 hybrid male mice measured as median survival time ( 1.2 mg/kg),ip; assay type: functional, Mus musculus; outline: as §2
P388 [23] = experiment: Antitumor activity against P-388 lymphocytic leukemia in CDF1 hybrid male mice measured as median survival time ( 0.3 mg/kg),ip; assay type: functional, Mus musculus; outline: as §2

## CCN(CC)C(=O)c1c2nc3c(C(=O)N(CC)CC)cc(OCC4CO4)c(C)c3oc-2c(C)c(=O)c1N (stereo unspecified)
Homo sapiens
  IC50: 9 µg/mL (≈ 17.6 µM)
[1]
  DNA melting temperature shift (ΔTm): 0 °C

## Cc1c2oc3c(C)c(OCC4CO4)cc(C(=O)N[C@@H]4C(=O)N[C@H](C(C)C)C(=O)N5CCC[C@H]5C(=O)N(C)CC(=O)N(C)[C@@H](C(C)C)C(=O)O[C@@H]4C)c3nc-2c(C(=O)N[C@@H]2C(=O)N[C@H](C(C)C)C(=O)N3CCC[C@H]3C(=O)N(C)CC(=O)N(C)[C@@H](C(C)C)C(=O)O[C@@H]2C)c(N)c1=O (stereo partly specified)
P388 [2]
  MTD: 1.6
P388 [3]
  MST: 44 days
P388 [4]
  MST: 26 days
P388 [5]
  ILS at 0.15 mg/kg: 164%
P388 [6]
  Cure: 1
P388 [7]
  MTD: 3.6
P388 [8]
  Cure: 2
P388 [9]
  ILS at 0.6 mg/kg: 255%
P388 [10]
  MST: 29 days
P388 [11]
  ILS at 2.4 mg/kg: 136%
P388 [12]
  Cure: 0
P388 [13]
  MED: 0.05
Homo sapiens
  IC50: 0.009 µg/mL (≈ 0.00678 µM)
P388 [14]
  MST: 41 days
P388 [15]
  ILS at 0.3 mg/kg: 263%
P388 [16]
  ILS: 300%
P388 [17]
  MED: 0.0375
P388 [18]
  Cure: 3
P388 [19]
  ILS: 291%
P388 [20]
  Cure: 3
P388 [21]
  Cure: 1
P388 [22]
  MST: 43 days
P388 [23]
  MST: 40 days

## Cc1c2oc3c(C)c(OCC(O)CO)cc(C(=O)N[C@H]4C(=O)N[C@@H](C(C)C)C(=O)N5CCC[C@H]5C(=O)N(C)CC(=O)N(C)[C@@H](C(C)C)C(=O)O[C@H]4C)c3nc-2c(C(=O)N[C@H]2C(=O)N[C@@H](C(C)C)C(=O)N3CCC[C@H]3C(=O)N(C)CC(=O)N(C)[C@@H](C(C)C)C(=O)O[C@H]2C)c(N)c1=O (stereo partly specified)
[1]
  DNA melting temperature shift (ΔTm): 5.1 °C
